Reference: ChEMBL document CHEMBL1139875, “Discovery of 4-aminobutyric acid derivatives possessing anticonvulsant and antinociceptive activities: a hybrid pharmacophore approach” (2007)
Calls of active or inactive are those of the source. No cut-off for these calls is given here.

Tests used:
Mus musculus [1] = test: Anticonvulsant activity in Swiss Albino mouse at 300 mg/kg, ip after 0.5 hr by scSTY test; assay type: functional, organism-based; design: dose 300 mg/kg
Outline: (§1)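 Mice (Swiss, 20-25 g) given i.p. doses of 30, 100 and 300 mg/kg under ADD program protocols, three per group, examined at 0.5 and 4 h in MES, scPTZ, scSTY or scPIC seizure tests. Value is the minimum dose protecting half or more of the mice.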

Mus musculus [2] = test: Anticonvulsant activity in Swiss Albino mouse at 300 mg/kg, ip after 0.5 hr by scPTZ test; assay type: functional, organism-based; design: dose 300 mg/kg; outline: as §1
Rattus norvegicus [3] = test: Antihyperalgesic effects in Sprague-Dawley rat CCI model assessed as duration of paw withdrawal at 100 mg/kg, ip after 1 hr; assay type: functional; conditions: route intraperitoneal
Rattus norvegicus [4] = test: Anti-dynamic allodynia effect in Sprague-Dawley rat SNL model assessed as latency to paw withdrawal 100 mg/kg, ip after 2 hrs; assay type: functional; conditions: route intraperitoneal
Outline: (§2)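 Left L5 spinal nerve ligation rats, tested preoperatively and 9 days postoperatively, then given 100 mg/kg i.p. (vehicle 30% v/v PEG 400 in water). After 10 min acclimatization, plantar surface of affected paw stroked mildly with a cotton-bud; paw lift response recorded. n = 4; retested 0.5-2.5 h post-dose.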

Rattus norvegicus [5] = test: Antihyperalgesic effects in Sprague-Dawley rat CCI model assessed as duration of paw withdrawal at 100 mg/kg, ip after 2.5 hrs; assay type: functional; conditions: route intraperitoneal
Mus musculus [6] = test: Anticonvulsant activity in Swiss Albino mouse at 300 mg/kg, ip after 4 hrs by scSTY test; assay type: functional, organism-based; design: dose 300 mg/kg; outline: as §1
Rattus norvegicus [7] = test: Antihyperalgesic effects in Sprague-Dawley rat SNL model assessed as duration of paw withdrawal at 100 mg/kg, ip after 1 hr, ip; assay type: functional; conditions: route intraperitoneal
Outline: (§3)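 L5 SNL rats (n = 4), dosed 100 mg/kg i.p. (vehicle 30% v/v PEG 400 in water). Pin-prick to midplantar ipsilateral left hindpaw; withdrawal duration, mean of three responses; ≥2 s defined abnormal. Mean ± SEM; one-way ANOVA with Bonferroni versus predrug.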

Rattus norvegicus [8] = test: Antihyperalgesic effects in Sprague-Dawley rat CCI model assessed as duration of paw withdrawal at 100 mg/kg, ip after 2 hrs; assay type: functional; conditions: route intraperitoneal
Rattus norvegicus [9] = test: Antihyperalgesic effects in Sprague-Dawley rat SNL model assessed as duration of paw withdrawal at 100 mg/kg, ip after 1.5 hrs, ip; assay type: functional; conditions: route intraperitoneal; outline: as §3
Mus musculus [10] = test: Neurotoxicity in Swiss Albino mouse at 300 mg/kg, ip after 0.5 hr by rotarod test; assay type: functional, organism-based; design: dose 300 mg/kg
Outline: (§4)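 Swiss mice (20-25 g) are trained on an accelerating rotorod (10 rpm, 3.2 cm rod), then injected i.p. at 30, 100 or 300 mg/kg, with three per group. Neurotoxicity means failure to keep equilibrium for at least 1 min in each of three trials, checked at 0.5 and 4 h. The value reported is the minimum dose affecting half or more of the mice.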

Rattus norvegicus [11] = test: Anti-cold allodynia effect in Sprague-Dawley rat SNL model assessed as duration of paw withdrawal 100 mg/kg, ip after 2 hrs; assay type: functional; conditions: route intraperitoneal
Outline: (§5)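 Left L5 spinal nerve ligation under pentobarbital (65 mg/kg i.p.). Allodynic rats dosed i.p. 100 mg/kg, vehicle 30% v/v PEG 400 in water. Acetone (100-200 µL) misted onto midplantar affected paw after 10 min acclimatization; paw withdrawal duration, mean of three samples at least 3 min apart; n = 4 rats.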

Rattus norvegicus [12] = test: Anti-cold allodynia effect in Sprague-Dawley rat SNL model assessed as duration of paw withdrawal 100 mg/kg, ip after 1.5 hrs; assay type: functional; conditions: route intraperitoneal; outline: as §5
Rattus norvegicus [13] = test: Anti-dynamic allodynia effect in Sprague-Dawley rat SNL model assessed as latency to paw withdrawal 100 mg/kg, ip after 1 hr; assay type: functional; conditions: route intraperitoneal; outline: as §2
Mus musculus [14] = test: Analgesic activity in Swiss Albino mouse assessed as number of acetic acid-induced writhing per 30 min after 100 mg/kg, ip; assay type: functional; conditions: route intraperitoneal
Outline: (§6)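 Mice in groups of six dosed i.p. at 100 mg/kg, controls receiving 30% v/v PEG 400 in water. Writhing induced by i.p. 0.1 mL of 3% v/v acetic acid 1 h after drug. Writhes (abdominal stretch with at least one hind limb extended) counted over 30 min; % inhibition calculated. Mean ± SEM, Student's t test.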

Mus musculus [15] = test: Analgesic activity in Swiss Albino mouse assessed as inhibition of acetic acid-induced writhing responses at 100 mg/kg, ip; assay type: functional; conditions: route intraperitoneal; outline: as §6
Rattus norvegicus [16] = test: Anti-dynamic allodynia effect in Sprague-Dawley rat SNL model assessed as latency to paw withdrawal 100 mg/kg, ip after 2.5 hrs; assay type: functional; conditions: route intraperitoneal; outline: as §2
Rattus norvegicus [17] = test: Anti-dynamic allodynia effect in Sprague-Dawley rat SNL model assessed as latency to paw withdrawal 100 mg/kg, ip after 0.5 hr; assay type: functional; conditions: route intraperitoneal; outline: as §2
Rattus norvegicus [18] = test: Antihyperalgesic effects in Sprague-Dawley rat CCI model assessed as duration of paw withdrawal at 100 mg/kg, ip after 0.5 hr; assay type: functional; conditions: route intraperitoneal
Rattus norvegicus [19] = test: Anti-cold allodynia effect in Sprague-Dawley rat SNL model assessed as duration of paw withdrawal 100 mg/kg, ip after 1 hrs; assay type: functional; conditions: route intraperitoneal; outline: as §5
Rattus norvegicus [20] = test: Anti-dynamic allodynia effect in Sprague-Dawley rat SNL model assessed as latency to paw withdrawal 100 mg/kg, ip after 1.5 hrs; assay type: functional; conditions: route intraperitoneal; outline: as §2
Rattus norvegicus [21] = test: Antihyperalgesic effects in Sprague-Dawley rat SNL model assessed as duration of paw withdrawal at 100 mg/kg, ip after 0.5 hr, ip; assay type: functional; conditions: route intraperitoneal; outline: as §3
Mus musculus [22] = test: Anticonvulsant activity in Swiss Albino mouse at 300 mg/kg, ip after 0.5 hr by MES test; assay type: functional, organism-based; design: dose 300 mg/kg; outline: as §1
Rattus norvegicus [23] = test: Antihyperalgesic effects in Sprague-Dawley rat SNL model assessed as duration of paw withdrawal at 100 mg/kg, ip after 2.5 hrs, ip; assay type: functional; conditions: route intraperitoneal; outline: as §3
Rattus norvegicus [24] = test: Anti-cold allodynia effect in Sprague-Dawley rat SNL model assessed as duration of paw withdrawal 100 mg/kg, ip after 0.5 hr; assay type: functional; conditions: route intraperitoneal; outline: as §5
Mus musculus [25] = test: Neurotoxicity in Swiss Albino mouse at 300 mg/kg, ip after 4 hrs by rotarod test; assay type: functional, organism-based; design: dose 300 mg/kg; outline: as §4
Rattus norvegicus [26] = test: Antihyperalgesic effects in Sprague-Dawley rat SNL model assessed as duration of paw withdrawal at 100 mg/kg, ip after 2 hrs, ip; assay type: functional; conditions: route intraperitoneal; outline: as §3
Mus musculus [27] = test: Anticonvulsant activity in Swiss Albino mouse at 300 mg/kg, ip after 4 hrs by scPIC test; assay type: functional, organism-based; design: dose 300 mg/kg; outline: as §1
Rattus norvegicus [28] = test: Antihyperalgesic effects in Sprague-Dawley rat CCI model assessed as duration of paw withdrawal at 100 mg/kg, ip after 1.5 hrs; assay type: functional; conditions: route intraperitoneal
Rattus norvegicus [29] = test: Anti-cold allodynia effect in Sprague-Dawley rat SNL model assessed as duration of paw withdrawal 100 mg/kg, ip after 2.5 hrs; assay type: functional; conditions: route intraperitoneal; outline: as §5
Mus musculus [30] = test: Anticonvulsant activity in Swiss Albino mouse at 300 mg/kg, ip after 4 hrs by MES test; assay type: functional, organism-based; design: dose 300 mg/kg; outline: as §1
Mus musculus [31] = test: Anticonvulsant activity in Swiss Albino mouse at 300 mg/kg, ip after 0.5 hr by scPIC test; assay type: functional, organism-based; design: dose 300 mg/kg; outline: as §1
Rattus norvegicus [32] = test: Effect on spontaneous pain in Sprague-Dawley rat SNL model assessed as duration of paw withdrawal at 100 mg/kg, ip after 2.5 hrs; assay type: functional; conditions: route intraperitoneal
Outline: (§7)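 Rats underwent left L5 spinal nerve ligation (Kim and Chung) under i.p. pentobarbital (65 mg/kg). Spontaneous pain is recorded for 5 min after 10 min acclimatization, as cumulative duration the ipsilateral paw is lifted, excluding locomotor lifts. Dosing is 100 mg/kg i.p. in 30% v/v PEG 400/water, with testing at 0.5–2.5 h. Four rats, mean ± SEM versus predrug, one-way ANOVA with Bonferroni.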

Rattus norvegicus [33] = test: Effect on spontaneous pain in Sprague-Dawley rat SNL model assessed as duration of paw withdrawal at 100 mg/kg, ip after 0.5 hr; assay type: functional; conditions: route intraperitoneal; outline: as §7
Rattus norvegicus [34] = test: Effect on spontaneous pain in Sprague-Dawley rat SNL model assessed as duration of paw withdrawal at 100 mg/kg, ip after 1.5 hrs; assay type: functional; conditions: route intraperitoneal; outline: as §7
Rattus norvegicus [35] = test: Effect on spontaneous pain in Sprague-Dawley rat CCI model assessed as duration of paw withdrawal at 100 mg/kg, ip after 1.5 hrs; assay type: functional; conditions: route intraperitoneal
Outline: (§8)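 Unilateral CCI of sciatic nerve (Bennett and Xie) in Sprague-Dawley rats under i.p. pentobarbital sodium (65 mg/kg). Spontaneous pain is scored over 5 min after 10 min acclimatization, as cumulative time the ipsilateral paw is held off the floor. Paw lifts from locomotion or repositioning are excluded. Drug is given at 100 mg/kg i.p. with 30% v/v PEG 400 vehicle. Mean ± SEM, n = 4, compared with predrug by ANOVA/Bonferroni.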

Rattus norvegicus [36] = test: Effect on spontaneous pain in Sprague-Dawley rat CCI model assessed as duration of paw withdrawal at 100 mg/kg, ip after 1 hr; assay type: functional; conditions: route intraperitoneal
Outline: (§9)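 CCI rats (n = 4) dosed 100 mg/kg i.p. (vehicle 30% v/v PEG 400 in water). After 10 min acclimatization in a cage 5 cm above ground, cumulative time the ipsilateral paw was held off the floor over 5 min recorded, excluding locomotion lifts. Mean ± SEM; ANOVA/Bonferroni versus predrug.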

Rattus norvegicus [37] = test: Effect on spontaneous pain in Sprague-Dawley rat CCI model assessed as duration of paw withdrawal at 100 mg/kg, ip after 2 hrs; assay type: functional; conditions: route intraperitoneal; outline: as §8
Rattus norvegicus [38] = test: Effect on spontaneous pain in Sprague-Dawley rat SNL model assessed as duration of paw withdrawal at 100 mg/kg, ip after 2 hrs; assay type: functional; conditions: route intraperitoneal; outline: as §7
Rattus norvegicus [39] = test: Effect on spontaneous pain in Sprague-Dawley rat CCI model assessed as duration of paw withdrawal at 100 mg/kg, ip after 2.5 hrs; assay type: functional; conditions: route intraperitoneal; outline: as §8
Rattus norvegicus [40] = test: Effect on spontaneous pain in Sprague-Dawley rat CCI model assessed as duration of paw withdrawal at 100 mg/kg, ip after 0.5 hr; assay type: functional; conditions: route intraperitoneal; outline: as §9
Rattus norvegicus [41] = test: Effect on spontaneous pain in Sprague-Dawley rat SNL model assessed as duration of paw withdrawal at 100 mg/kg, ip after 1 hr; assay type: functional; conditions: route intraperitoneal; outline: as §7

| SMILES | Activity (Mus musculus [1]) | Activity (Mus musculus [2]) | Activity (Rattus norvegicus [3]) | Activity (Rattus norvegicus [4]) | Activity (Rattus norvegicus [5]) | Activity (Mus musculus [6]) | Activity (Rattus norvegicus [8]) | Activity (Mus musculus [10]) | Activity (Rattus norvegicus [11]) | Activity (Rattus norvegicus [12]) | Activity (Rattus norvegicus [13]) | Activity (Mus musculus [14]) | inhibition in vivo at 100 mg/kg (Mus musculus [15]) | Activity (Rattus norvegicus [16]) | Activity (Rattus norvegicus [17]) | Activity (Rattus norvegicus [18]) | Activity (Rattus norvegicus [19]) | Activity (Rattus norvegicus [20]) | Activity (Mus musculus [22]) | Activity (Rattus norvegicus [24]) | further results |
| --- | --- | --- | --- | --- | --- | --- | --- | --- | --- | --- | --- | --- | --- | --- | --- | --- | --- | --- | --- | --- | --- |
| O=C(O)CCCNC(=O)NN=C1CCCC1 | inactive | inactive | 30.7 s | 10.3 s | 25.3 s | inactive | 22.8 s | Active | 11 s | 10.9 s | 6.6 s | 18 | 90% | 10.92 s | 5.7 s | 32.1 s | 11.2 s | 7.8 s | inactive | 12 s | Activity (Rattus norvegicus [7]): 9.9 s; Activity (Rattus norvegicus [9]): 5.1 s; Activity (Rattus norvegicus [21]): 5.3 s; Activity (Rattus norvegicus [23]): 8.6 s; Activity (Mus musculus [25]): Active; Activity (Rattus norvegicus [26]): 9.6 s; Activity (Mus musculus [27]): inactive; Activity (Rattus norvegicus [28]): 17.7 s; Activity (Rattus norvegicus [29]): 1.9 s; Activity (Mus musculus [30]): Active; Activity (Mus musculus [31]): inactive |
| C/C(=N\NC(=O)NCCCC(=O)O)c1ccc(C)cc1 | inactive | Active | 13.2 s | 12.4 s | 4.2 s | inactive | 5.3 s | Active | 10.7 s | 12.9 s | 9.1 s | 32.5 | 82% | 12.02 s | 12.5 s | 27.3 s | 23.9 s | 10.9 s | inactive | 27.2 s | Activity (Rattus norvegicus [32]): 3.1 s; Activity (Rattus norvegicus [33]): 22.2 s; Activity (Rattus norvegicus [34]): 6.4 s; Activity (Rattus norvegicus [35]): 18.3 s; Activity (Rattus norvegicus [36]): 21.8 s; Activity (Mus musculus [25]): inactive; Activity (Rattus norvegicus [37]): 10.9 s; Activity (Rattus norvegicus [38]): 2.9 s; Activity (Rattus norvegicus [39]): 10.7 s; Activity (Mus musculus [27]): inactive; Activity (Rattus norvegicus [40]): 23.9 s; Activity (Rattus norvegicus [41]): 11.1 s; Activity (Rattus norvegicus [28]): 9.6 s; Activity (Rattus norvegicus [29]): 14.3 s; Activity (Mus musculus [30]): inactive; Activity (Mus musculus [31]): Active |
